Published values of several laboratories.
Target: Tyrosine-protein kinase Lyn (LYN, Homo sapiens, UniProt P07948)

`CN(C(=O)c1ccccc1)c1cc(N(C)c2ccc3c(c2)CCc2ccc(C(=O)NCCN4CCOCC4)cc2C3=O)ccc1F` has a remaining binding of 86% (cell-free assay, competition with immobilised ligand; 1 µM).
For `Cc1ccc(NC(=O)c2ccc(CN3CCN(C)CC3)cc2)cc1Nc1nccc(-c2cccnc2)n1`, the activity vs control was 59.6% (enzyme activity, inhibitor; 0.5 µM).
The remaining binding of `CC(=O)c1c(NS(C)(=O)=O)c2cc(-c3ccc(Cl)cc3)c(-c3ccc(Cl)cc3Cl)nc2n(C)c1=O` is reported as 100% (cell-free assay, competition with immobilised ligand; 1 µM).
`O=c1cc(-c2cccc3c2Sc2ccccc2S3)oc(N2CCOCC2)c1` has a remaining activity of 106% (enzyme activity, inhibitor; 0.5 µM).
The ΔTm of `Cn1c2c(Cl)c(Cl)ccc2c2cc[nH]c(=O)c21` is reported as 0 °C (thermal stability, DSF; 10 µM).
The remaining signal of `O=C1NC(=O)c2cc(Nc3ccc(F)cc3)c(Nc3ccc(F)cc3)cc21` is reported as 98.7% (cell-free assay, inhibitor; 0.5 µM).
`O=C(NS(=O)(=O)c1ccc(NCC2CCOCC2)c([N+](=O)[O-])c1)c1ccc(N2CCN(Cc3ccc(C(F)(F)F)cc3-c3ccc(Cl)cc3)CC2)cc1Oc1cnc2[nH]ccc2c1` gave a remaining binding of 99% (cell-free assay, competition with immobilised ligand; 1 µM).
For `CCCOc1ccc(OC)c(F)c1C(=O)c1ccc(C(=O)N[C@@H]2CNC[C@H]2NC(=O)c2ccc3[nH]ncc3c2)cc1`, the remaining activity was 39% (enzyme activity, inhibitor; 10 µM).
`COc1cc(Cl)c(C(=O)N[C@@H](CN[C@H]2CC[C@@H](N)CC2)Cc2ccc(C#N)cc2)cc1-c1ccc(CN[C@H](C)c2ccc(C)cc2)o1` has a remaining activity of 90% (enzyme activity, inhibitor; 1 µM).
For `Cc1sc(C(=O)NC2COC2)cc1-n1cc(NC(=O)Nc2c(F)cccc2Cl)cn1`, the remaining activity was 106% (enzyme activity, inhibitor; 10 µM).
With `N#CCCc1ccc2c(c1)-c1[nH]c3ccc([N+](=O)[O-])cc3c1CC(=O)N2` the remaining signal was 23% (cell-free assay; 0.5 µM).
`Cn1c2c(c3ccc(Cl)c(Cl)c31)C(C#N)C1(CCCC1)NC2=O` (centres unmarked) has a ΔTm of 0 °C (thermal stability, DSF; 10 µM).
For `CNCc1ccc(-c2cc(-c3nc(-c4ccc(S(=O)(=O)C(C)C)cc4)cnc3N)on2)cc1`, the inhibition was 53% (enzyme activity, inhibitor; 2 µM).
For `CCN(CC)CCNC(=O)c1c(C)[nH]c(/C=C2\C(=O)Nc3ccc(F)cc32)c1C`, the inhibition was 98% (enzyme activity, inhibitor; 10 µM).
For `CC(C)c1ccc(NC(=O)c2cccs2)c(-c2nc3ccccc3[nH]c2=O)c1`, the activity vs control was 83% (enzyme activity, inhibitor; 1 µM).
`O=c1c2ccccc2[nH]c(=S)n1CCN1CCC(=C(c2ccc(F)cc2)c2ccc(F)cc2)CC1` has a remaining activity of 108% (enzyme activity, inhibitor; 0.5 µM).
For `c1nc2c(Nc3ccc4c(c3)OCCO4)nc(Nc3ccc4c(c3)OCCO4)nc2[nH]1`, the activity vs control was 32% (enzyme activity, inhibitor; 10 µM).
For `O=C(NC[C@@H]1[C@H]2CN(C(=O)OCc3cc(C(F)(F)F)cc(C(F)(F)F)c3)C[C@@H]12)c1ccc2[nH]nnc2c1`, the remaining binding was 100% (cell-free assay, competition with immobilised ligand; 1 µM).
For `CNC(=O)c1cc2c(Oc3ccc(NC(=O)C4(C(=O)Nc5ccc(F)cc5)CC4)cc3)ccnc2cc1OC`, the inhibition was 99% (enzyme activity, inhibitor, radiometric; 1 µM).
`CNC(=O)c1cc(Oc2ccc(NC(=O)Nc3ccc(Cl)c(C(F)(F)F)c3)cc2)ccn1` gave an inhibition of 96% (enzyme activity, inhibitor; 10 µM).
`CCC1(CC)NC(=O)c2c(c3ccc(Cl)c(Cl)c3n2C)C1C#N` (centres unmarked) gave a ΔTm of -0.3 °C (thermal stability, DSF; 10 µM).
With `Clc1ccc(Nc2nnc(Cc3ccncc3)c3ccccc23)cc1` the remaining signal was 91.8% (cell-free assay; 0.5 µM).
With `Cc1ccc(NC(=O)c2ccc(C)c(C(F)(F)F)c2)cc1C#Cc1nn(C2CCC(O)CC2)c2ncnc(N)c12` (centres unmarked) the remaining signal was 0% (cell-free assay, inhibitor; 10 µM).
`Cc1ccc(C(=O)Nc2ccc(CN3CCN(C)CC3)c(C(F)(F)F)c2)cc1C#Cc1cnc2cccnn12` gave a remaining activity of 0.65% (enzyme activity, inhibitor; 23.5 nM).
`CS(=O)(=O)CCNCc1ccc(-c2ccc3ncnc(Nc4ccc(OCc5cccc(F)c5)c(Cl)c4)c3c2)o1` gave a remaining signal of 104% (cell-free assay; 0.5 µM).
For `C[C@H](NC(=O)c1cnc2n1[C@](C)(Cc1ccc(C#N)cc1)C(=O)N2c1cc(Cl)c(F)c(Cl)c1)C(=O)NC1(c2ccccn2)CC1`, the remaining binding was 100% (cell-free assay, competition with immobilised ligand; 1 µM).
For `N#CC1c2c([nH]c3c(Cl)c(Cl)ccc23)C(=O)NC12CCCCC2` (racemic), the ΔTm was 0.2 °C (thermal stability, DSF; 10 µM).
The remaining activity of `CC(C)(C)c1nc2c(s1)c1nc(N)ncc1c1ccc(NS(=O)(=O)c3c(F)cccc3F)c(F)c12` is reported as 87% (enzyme activity, inhibitor, radiometric; 1 µM).
With `CCOC(=O)c1cc2cc(-c3cc(C(=O)NCc4ccc(C(=O)O)cc4)nn3C)ccc2[nH]1` the remaining binding was 100% (cell-free assay, competition with immobilised ligand; 0.1 µM).
With `Cn1c2c(Cl)c(Cl)ccc2c2cn[nH]c(=O)c21` the ΔTm was -0.1 °C (thermal stability, DSF; 10 µM).
For `Cc1cnc(NC2CCOCC2)nc1-n1cnc(C(=O)NC(CN)c2cc(F)cc(Cl)c2)c1` (centres unmarked), the remaining activity was 84% (enzyme activity, inhibitor, radiometric; 1 µM).
`N#CC1(c2ccccn2)CCN(Cc2cc(C(=O)N3CCCC3)c(=O)n3ccccc23)CC1` gave a remaining binding of 99% (cell-free assay, competition with immobilised ligand; 1 µM).
`CCN1CCC2(CC1)NC(=O)c1c(c3ccc(Cl)c(Cl)c3n1C)C2C#N` (racemic) has a ΔTm of 0 °C (thermal stability, DSF; 10 µM).
`CN(C)c1ncnc(-c2ccc3nc(Nc4cc(CN5CCN(C(=O)CC(F)(F)F)CC5)ccn4)[nH]c3c2)c1Cl` gave a remaining binding of 94% (cell-free assay, competition with immobilised ligand; 1 µM).
For `Cn1c2c(c3ccccc31)C(C#N)C(C)(C)NC2=O` (centres unmarked), the ΔTm was 0 °C (thermal stability, DSF; 10 µM).
